Here are results for 4 molecules from paper PMC6077846 (ChemMedChem, 2018).

“Also recorded” adds a separate entry of the source.

The subject of data set [1] is cPLA2α. To be noted: cPLA2α inhibition; ref [19] and [20]; cited from earlier work.
The nature of data set [2]: PET imaging in wild type mice, baseline radioactivity uptake. It is filed as in vivo. Particulars: i.v. injection. A digest of the protocol:
(§1)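 Mice under 1.5% isoflurane were given about 7.4 MBq of 11C-labelled test compound i.v. via a tail-vein catheter. Vehicle was ethanol/saline 1:9 with ascorbic acid and Tween. Dynamic microPET ran for 100 min and brain time-activity curves were plotted in SUV. Images were reconstructed by Fourier rebinning and 2D OSEM, with no attenuation or scatter correction.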

Data set [3] can be described thus: Lipophilicity. It is filed as physicochemical. Particulars: 1-octanol/sodium phosphate buffer, pH 7.4. A digest of the protocol:
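The 11C-labelled test compound was partitioned between 1-octanol and 0.15 M sodium phosphate buffer, pH 7.4. The aqueous phase left after extraction was analysed by radio-HPLC on C18 with MeOH:H2O:Et3N (92.5:7.5:0.1) at 4.0 mL/min. The result was decay-corrected and corrected for radioligand instability in the buffer.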

Data set [4] can be described thus: Distribution into cellular blood elements, monkey blood. It is filed as in vitro ADME. Particulars: absence of autologous plasma. A digest of the protocol: (§2)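 Carbon-11 carboxyl-labelled test compound added to freshly drawn heparin-anticoagulated blood. Blood cells were tested with and without autologous plasma, and the fraction of radioactivity bound to cells was determined. Mean ± SD, n = 3.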

In data set [5] the target is T1, cPLA2α (Mus musculus, UniProt P47713).
T1 sequence (P47713 1-748): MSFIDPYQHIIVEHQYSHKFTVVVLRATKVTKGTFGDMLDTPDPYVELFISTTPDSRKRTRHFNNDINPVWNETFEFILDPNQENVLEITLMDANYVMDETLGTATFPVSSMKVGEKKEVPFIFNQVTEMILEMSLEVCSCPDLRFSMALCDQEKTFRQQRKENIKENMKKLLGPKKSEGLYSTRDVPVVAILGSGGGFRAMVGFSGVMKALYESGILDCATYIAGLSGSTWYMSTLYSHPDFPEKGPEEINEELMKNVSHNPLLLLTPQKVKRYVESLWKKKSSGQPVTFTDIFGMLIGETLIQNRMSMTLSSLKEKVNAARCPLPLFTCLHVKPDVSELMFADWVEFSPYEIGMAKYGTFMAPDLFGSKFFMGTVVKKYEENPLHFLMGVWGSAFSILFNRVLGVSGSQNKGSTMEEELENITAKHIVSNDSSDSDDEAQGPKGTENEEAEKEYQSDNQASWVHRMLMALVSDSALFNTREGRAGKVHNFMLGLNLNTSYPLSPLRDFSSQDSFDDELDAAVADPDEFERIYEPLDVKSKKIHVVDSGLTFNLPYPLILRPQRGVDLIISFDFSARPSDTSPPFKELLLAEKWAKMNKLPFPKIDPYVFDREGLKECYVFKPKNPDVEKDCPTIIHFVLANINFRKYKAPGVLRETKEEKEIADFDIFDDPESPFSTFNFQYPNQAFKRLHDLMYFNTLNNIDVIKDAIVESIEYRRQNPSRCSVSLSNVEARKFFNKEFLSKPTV
The data set is described as follows: PET imaging in wild type mice with self-block pretreatment. To be noted: blocking agent 2 mg/kg i.v. 30 min before radioligand. It counts as in vivo. A digest of the protocol: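 Wild-type mice under 1.5% isoflurane first received unlabelled blocking agent, 2 mg/kg i.v. via tail-vein catheter. Thirty minutes later they were given about 7.4 MBq of 11C-labelled test compound in ethanol/saline (1:9), ascorbic acid and Tween. MicroPET ran for 100 min. Brain time-activity curves were compared with baseline. Reconstruction used FORE/2D OSEM without attenuation or scatter correction.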

For data set [6], the system named is P-gp/BCRP. The data set is described as follows: PET imaging in P-gp/BCRP dual knock-out mice. It counts as in vivo. A digest of the protocol:
as §1

Data set [7] is described as follows: Distribution into cellular blood elements, rat blood. To be noted: absence of autologous plasma. It is filed as in vitro ADME. The procedure, abridged:
as §2

A short description of data set [8]: Stability in aqueous sodium phosphate buffer. To be noted: sodium phosphate buffer 0.15 M, pH 7.4. It is filed as physicochemical.
The nature of data set [9]: Tissue stability in rat brain homogenate. It is filed as in vitro ADME. To be noted: room temperature, 30 min.

The IC50 is the point on the concentration scale where inhibition reaches its midpoint. One may read the logD as lipophilicity at a set pH, counting ionised and neutral species. On to `CC(C)C(=O)c1cn(CC(=O)COc2ccc(Oc3ccccc3)cc2)c2ccc(C(=O)O)cc12` [[^11C]1, 3-isobutyryl-1-(2-oxo-3-(4-phenoxyphenoxy)propyl)-1H-indole-5-carboxylic acid], for which the IC50 in data set [1] was 12 nM. Also, the “Peak radioactivity in brain” value worked out at 0.4 SUV in data set [2] and 0.5 SUV in data set [6] (P-gp/BCRP dual knock-out mice, i.v. injection). The molecule also gave a logD in [3] of 2.1 ± 0.01. The “Bound to blood cells” value in data set [4] and in [7] was “More than 94%” in each case. Also, in data set [5], the “Effect of pretreatment with non-radioactive ligand on brain time-activity curve” value was “did not alter”. The “Efflux transporter (P-gp/BCRP) substrate status” value in data set [6] (wild type vs dual knock-out mice brain uptake) was “not efflux transporters substrates; also recorded: not a brain P-gp or BRCP efflux transporter substrate”.

Take `Cc1noc(-c2cn(CC(=O)COc3ccc(Oc4ccccc4)cc3)c3ccc(C(=O)O)cc23)n1` [[^11C]3, 3-(3-methyl-1,2,4-oxadiazol-5-yl)-1-(2-oxo-3-(4-phenoxyphenoxy)propyl)-1H-indole-5-carboxylic acid]: in data set [1], the concentration for half-maximal inhibition (IC50) is 6.1 nM. The Stability in buffer in data set [8] is recorded as 99.7±0.2%. In addition, the logD in data set [3] is 2.07 ± 0.02.

As to `CC(=O)c1cn(CC(=O)COc2ccc(Oc3ccc(C(F)(F)F)cc3)cc2)c2ccc(C(=O)O)cc12` [[^11C]2, 3-acetyl-1-(2-oxo-3-(4-(4-(trifluoromethyl)-phenoxy)phenoxy)propyl)-1H-indole-5-carboxylic acid], the IC50 in [1] was 10 nM. This molecule yielded a Stability in buffer in data set [8] of 98.4±0.2%. In addition, the “Stability in rat brain homogenate” value in data set [9] was determined as 97.5%. In data set [3], this molecule gave a logD of 2.43 ± 0.01.

For `CCCCCCCCc1ccc(OCC(=O)Cn2cc(-c3nc(C)no3)c3cc(C(=O)O)ccc32)cc1` [[^11C]4, 3-(3-methyl-1,2,4-oxadiazol-5-yl)-1-(3-(4-octylphenoxy)-2-oxopropyl)-1H-indole-5-carboxylic acid], the Stability in buffer in data set [8] is on record as 80.3±3.4%. In addition, in data set [9], the “Stability in rat brain homogenate” value worked out at 104%. Besides, the logD in data set [3] came out at 1.94 ± 0.15.
